Source: PubChem BioAssay
TRPC4 inh: inhibitors of mouse TRPC4 channel, primary screen, Fluo4 calcium, HEK293 TRPC4beta/mu-opioid cells; Short transient receptor potential channel 4 (Mus musculus), Q9QUQ5; DAMGO-evoked Fluo4 calcium flux; stronger effect = lower value; B-score at 10 µM; 300,000 tested, 0.39% active;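 active means B-score over 3 SD under the library average, no early fluorescence shift, positive overall ratio signal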
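Assay system: HEK293 cells with stable TRPC4beta plus mu-opioid receptor expression. Dosing: single dose. Measured by: Fluo4 Ca2+ flux fluorescence. Also added: DAMGO in two steps, submaximal then maximal. Read-out: B score from integrated Fluo4 fluorescence ratio.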
TRPC6 inhibitor: mouse TRPC6 channel inhibitors, primary screen, cell-based, HEK293, membrane potential dye. 310,000 tested, 1.1% active. Short transient receptor potential channel 6 (Mus musculus), Q61143. B-score at 10 µM. AID 2553, 2010. ACh-evoked depolarization; stronger effect = lower value;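 active means B-score under library mean minus 3 SD, initial fluorescence not abnormally high, positive integrated signal ratio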;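 further: B-score derived from integrated fluorescence ratio over the kinetic read; more negative B-score means stronger inhibition of depolarization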
TRPC6 activator: mouse TRPC6 channel activators, primary screen, cell-based, HEK293, membrane potential dye | 310,000 tested, 0.13% active | AID 2550, 2010 | B-score at 10 µM | HEK293-TRPC6 membrane potential dye fluorescence; stronger effect = higher value | Short transient receptor potential channel 6 (Mus musculus), Q61143;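 active means B-score of the integrated fluorescence ratio above library mean plus 3 SD, and starting fluorescence ratio within library mean plus 5 SD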;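 further: higher score means more depolarization so channel activation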
TRPC4 agonist: activators of mouse TRPC4 channel, primary screen, Fluo4 calcium, HEK293 TRPC4beta/mu-opioid cells | Short transient receptor potential channel 4 (Mus musculus), Q9QUQ5 | Fluo4 calcium fluorescence; stronger effect = higher value | B-score at 10 µM | 310,000 tested, 0.49% active | AID 2237, 2010;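 active means B-score above 5 SD of library B-scores, and initial fluorescence ratio not above library mean plus 5 SD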;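 further: positive B-score marks a calcium rise read as TRPC4 activation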
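Assay system: HEK293 stable line with TRPC4beta plus mu-opioid receptor; schedule: 45 min room-temperature Fluo4 loading, 110 s read; technique: kinetic Fluo4 calcium fluorescence; evaluation: integrated baseline-normalised fluorescence ratio, converted to per-well B score; controls: buffer (low) and maximal DAMGO (high)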
Pemphigus Ab inh: inhibitors of pemphigus antibody binding to DSG3, primary screen, biochemical, bead-based, flow cytometry, scFv-GFP | AID 588358, 2011 | Desmoglein-3 (Homo sapiens), P32926 | DSG3-coupled beads, scFv-anti-DSG3-GFP binding; stronger effect = lower value | 310,000 tested, 0.48% active | binding (percent of control), % at 10 µM;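 active means binding more than 3 SD below its plate's average and above zero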;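 further: hits lower antibody fragment binding to DSG3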
Target sequence (P32926 whole entry, looked up, the tested form may be a part): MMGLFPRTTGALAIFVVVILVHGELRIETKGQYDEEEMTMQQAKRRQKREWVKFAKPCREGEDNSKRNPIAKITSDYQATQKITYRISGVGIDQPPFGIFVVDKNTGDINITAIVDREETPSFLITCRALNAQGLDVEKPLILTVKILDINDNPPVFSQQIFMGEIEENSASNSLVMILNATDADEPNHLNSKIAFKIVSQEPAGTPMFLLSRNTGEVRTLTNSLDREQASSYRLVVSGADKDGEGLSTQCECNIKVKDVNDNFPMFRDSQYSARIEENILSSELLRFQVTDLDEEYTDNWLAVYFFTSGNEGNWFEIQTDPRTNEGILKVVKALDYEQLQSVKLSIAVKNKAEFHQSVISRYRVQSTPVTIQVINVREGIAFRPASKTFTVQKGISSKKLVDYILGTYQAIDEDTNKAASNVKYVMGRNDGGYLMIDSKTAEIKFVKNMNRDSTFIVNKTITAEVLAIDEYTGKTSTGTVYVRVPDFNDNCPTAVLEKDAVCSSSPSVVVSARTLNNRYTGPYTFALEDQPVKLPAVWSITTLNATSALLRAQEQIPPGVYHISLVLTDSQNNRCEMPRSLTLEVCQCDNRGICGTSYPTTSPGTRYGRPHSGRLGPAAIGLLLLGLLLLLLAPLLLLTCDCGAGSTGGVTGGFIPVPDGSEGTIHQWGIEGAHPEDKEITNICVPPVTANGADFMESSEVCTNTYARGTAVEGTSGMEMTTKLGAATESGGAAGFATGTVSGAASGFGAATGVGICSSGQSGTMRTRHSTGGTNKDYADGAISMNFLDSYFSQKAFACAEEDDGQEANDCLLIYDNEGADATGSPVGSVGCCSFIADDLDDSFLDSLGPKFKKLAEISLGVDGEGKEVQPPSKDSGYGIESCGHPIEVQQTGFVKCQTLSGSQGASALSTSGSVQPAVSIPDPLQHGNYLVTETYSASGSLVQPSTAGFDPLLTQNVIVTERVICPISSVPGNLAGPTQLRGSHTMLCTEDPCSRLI
TRPC4 potent: positive allosteric modulators of TRPC4, primary screen, cell-based, mouse TRPC4beta, HEK293 mu-opioid, Fluo-4 calcium | Short transient receptor potential channel 4 (Mus musculus), Q9QUQ5 | DAMGO EC20, Fluo-4 Ca2+ flux; stronger effect = higher value | B-score at 10 µM | 310,000 tested, 0.42% active | AID 2227, 2009;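 active means B-score of calcium response area above 5 SD of library B-scores, with initial fluorescence ratio within 5 SD of library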;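 further: B-score of integrated fluorescence ratio over time as area under calcium response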
TRPC4 sel inh 2: mouse TRPC4 off-target activity of TRPC6 inhibitors, second screen; HEK293 TRPC4/MOR, membrane potential dye fluorescence; channel activated by saturating DAMGO dose; inhibition, % at 10 µM; 920 tested, 42% active; shares compounds with TRPC6 inhibitor;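 active means compounds whose fluorescence signal differed from control wells by over 3 SD, either direction, in both duplicate plates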
TRPC4 spec: mouse TRPC4 modulation by TRPC6 hits, confirmation, selectivity assay for TRPC6 inhibitor project, cell-based, HEK293 TRPC4/mu-opioid, membrane potential dye; shares compounds with TRPC6 inhibitor; membrane potential fluorescence; AID 2777, 2010; 920 tested, 61% active; activity change, negative = inhibition, % at 10 µM;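 active means rise or fall in signal beyond 3 SD of buffer-only wells in both replicate plates, either sign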;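 further: integrated kinetic ratio of fluorescence range over baseline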
HEK293 MPD ctr 2-1: nonspecific membrane potential effects, parental HEK293, confirmation, counter-screen for TRPC6 inhibitor project, cell-based, second counter screen; signal change vs control, % at 10 µM; parental HEK293 membrane potential dye fluorescence; maximal acetylcholine challenge after compound addition; AID 2779, 2010; shares compounds with TRPC6 inhibitor; 920 tested, 31% active;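 active means membrane potential signal moving either way by over 3 SD of the maximum-effect control, in both duplicate plates, meaning non-specific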
HEK293 MPD ctr-1: membrane potential modulation in parental HEK293, confirmation, counter-screen for TRPC6 inhibitor project, cell-based; shares compounds with TRPC6 inhibitor; parental HEK293 membrane potential dye fluorescence; membrane potential signal change, % at 10 µM; 920 tested, 60% active;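 active means membrane potential signal shifting up or down by more than 3 SD of buffer-only wells, on both duplicate plates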
HEK293 MPD ctr-2: parental HEK293 membrane potential modulation, confirmation, counter-screen for TRPC6 modulator project, cell-based; 2,400 tested, 51% active; membrane potential signal change, % at 10 µM; shares compounds with TRPC6 inhibitor; membrane potential dye fluorescence;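 active means membrane potential signal moves up or down beyond 5 SD from buffer-only wells, on both duplicate plates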
HEK293 MPD ctr 2-2: second counter-screen for TRPC6 modulators: effect in parental HEK293 cells; shares compounds with TRPC6 inhibitor; 2,400 tested, 14% active; membrane potential dye fluorescence; after compound, maximal acetylcholine stimulation; AID 488926; inhibition, % at 10 µM;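 active means membrane potential signal drops by more than 5 SD from the mean control signal, in both duplicate plates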;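 further: plate controls were acetylcholine ECmax control wells for no effect and buffer only wells for full effect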
TRPC4 ctr mod: TRPC4 modulation by TRPC6 hit compounds, confirmation, selectivity assay for TRPC6 modulator project, cell-based, HEK293 TRPC4/mu-opioid, membrane potential dye, mouse; membrane potential fluorescence; percent change from control (negative = decrease, positive = increase), % at 10 µM; AID 488927, 2010; 2,400 tested, 69% active; shares compounds with TRPC6 inhibitor;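 active means membrane potential signal moved up or down beyond 5 SD of buffer control wells, in both duplicate plates, actives on both sides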;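 further: plate controls were assay buffer wells for no effect and DAMGO maximal-effect wells for full effect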
TRPC4 ctr inh 2: second selectivity test of TRPC6 modulators against mouse TRPC4 | shares compounds with TRPC6 inhibitor | HEK293 TRPC4/mu-opioid, membrane potential dye fluorescence; stimulated with maximal-effect DAMGO | inhibition, % at 10 µM | 2,400 tested, 55% active | AID 488928;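 active means drop in membrane potential signal beyond 5 SD of the control wells in both duplicate plates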;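 further: TRPC4 counter screen for TRPC6 hits run under conditions tuned for TRPC6 not TRPC4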
TRPC6 block conf: mouse TRPC6 channel inhibitors, confirmation, HEK293 cells, membrane potential dye, duplicate; ACh-evoked depolarization; AID 488960, 2010; inhibition, % at 10 µM; 3,300 tested, 43% active; shares compounds with TRPC6 inhibitor;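 active means fluorescence ratio falls more than 5 SD below the full-stimulation control mean, in both duplicate runs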;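 further: integrated fluorescence ratio of peak minus minimum over baseline after agonist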
TRPC6 act conf: mouse TRPC6 channel activators, confirmation, HEK293 cells, membrane potential dye, duplicate | shares compounds with TRPC6 inhibitor | HEK293-TRPC6 membrane potential dye fluorescence, FDSS | activation, % at 10 µM | 2,800 tested, 11% active | AID 488961, 2010;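 active means ratio signal rise beyond 5 SD above unstimulated control wells' mean, seen in both duplicate runs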;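 further: plate controls were buffer EC0 wells for no effect and acetylcholine ECmax response for full effect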
Active calls of the source: *; i = inactive; . = not tested or not shown; + = active, no number. Most compounds without a hit are left out; they make up all but 2.5% or so of the library.

SMILES | TRPC4 inh | TRPC6 inhibitor | TRPC6 activator | TRPC4 agonist | Pemphigus Ab inh | TRPC4 potent | HEK293 MPD ctr-2 | HEK293 MPD ctr 2-2 | TRPC4 ctr mod | TRPC4 ctr inh 2 | TRPC6 block conf | TRPC6 act conf | others
N#CC1=C(N)OC2=C(CN(Cc3ccccc3)C/C2=C\c2cccnc2)C1c1cccnc1 (configuration not stated) | i | i | i | i | 103 | i | . | . | . | . | . | .
O=C(CCc1ccccc1)c1c(O)cc(O)cc1O | i | -5.6* | i | i | 97 | i | -84%* | i | -20%* | 74%* | 50%* | i
CC1(C)Cc2cccc(OCC(=O)OCC(=O)Nc3ccc(S(N)(=O)=O)cc3)c2O1 | . | . | . | . | 104 | . | . | . | . | . | . | .
CCN(CC)S(=O)(=O)c1ccc(/C=C/C(=O)Nc2cccc(F)c2)cc1 | i | i | i | i | 114 | i | . | . | . | . | . | .
COc1cccc(CN2CCC(C(=O)N3CCN(c4ccccc4F)CC3)CC2)c1OC | i | i | i | i | 105 | i | . | . | . | . | . | .
Nc1nc(-c2ccccc2)ns1 | . | . | . | . | 98 | . | . | . | . | . | . | .
O=c1[nH]c2ccc(S(=O)(=O)N3CCN(c4ccccc4F)CC3)cc2s1 | i | -8* | i | i | . | i | . | . | . | . | i | i | TRPC4 sel inh 2=i;TRPC4 spec=0.3%*;HEK293 MPD ctr 2-1=226%*;HEK293 MPD ctr-1=i
Cc1ccc(CNCCC2=CCCCC2)cc1 | i | -7.1* | i | i | 100 | i | . | . | . | . | i | i | TRPC4 sel inh 2=i;TRPC4 spec=i;HEK293 MPD ctr 2-1=i;HEK293 MPD ctr-1=i
N#CCCN(CCC#N)C(=O)c1ccc(Cl)cc1 | i | -14* | i | i | 101 | i | i | i | i | i | i | i
Cc1ccc(N2CC(C(=O)Nc3ccc4c(c3)OCO4)CC2=O)cc1C (configuration not stated) | i | i | i | i | 109 | i | . | . | . | . | . | .
C=CCN1C(=O)/C(=C\C=C2\N(C)c3ccccc3C2(C)C)SC1=S | i | i | i | i | 253 | i | . | . | . | . | . | .
S=c1[nH]c(-c2ccccc2)cn1/N=C/c1ccc(Br)cc1 | i | i | i | i | 98 | i | . | . | . | . | . | .
Nc1ccc(C(=O)N2CCN(S(=O)(=O)c3ccc(Br)cc3)CC2)cc1[N+](=O)[O-] | i | i | i | i | 106 | i | . | . | . | . | . | .
CC(C)c1ccc(S(=O)(=O)N2CCN(C(=O)C3CCCCC3)CC2)cc1 | i | i | i | i | 102 | i | . | . | . | . | . | .
CCC(C)c1ccccc1N1CC(C(=O)NCCCn2nc(C)cc2C)CC1=O (configuration not stated) | . | . | . | . | 101 | . | . | . | . | . | . | .
FC(F)Sc1ccc(-n2cc(-c3ccc(Cl)cc3)[n+]3c2CCC3)cc1 | i | -7* | i | i | 98 | i | . | . | . | . | 53%* | i | TRPC4 sel inh 2=i;TRPC4 spec=-14%*;HEK293 MPD ctr 2-1=-40%*;HEK293 MPD ctr-1=-216%*
CCOC(=O)c1cnc2ccc(C(=O)OC)cc2c1Nc1ccc2c(c1)OCCO2 | i | i | i | i | 120 | i | . | . | . | . | . | .
O=C(CN1CCN(c2ccccc2O)CC1)Nc1ccc([N+](=O)[O-])cc1Br | i | i | i | i | 94* | i | . | . | . | . | . | .
COc1ccc(C(=O)C2CCCN(Cc3cccn3-c3ccc(Cl)cn3)C2)c(OC)c1 (configuration not stated) | i | -5.8* | i | i | 102 | i | 134%* | i | 14%* | 89%* | 53%* | .
Cc1nn(CC(=O)O)c(C)c1Cl | i | -11* | i | i | 116 | i | i | i | i | i | i | i
O=C(CCl)N(C1CCCC1)C1CCS(=O)(=O)C1 (configuration not stated) | i | i | i | i | 114 | i | . | . | . | . | . | .
COc1cccc(C2=Nc3cccc4cccc(c34)N2)c1 | i | -8.1* | i | i | 98 | i | -94%* | i | -26%* | 74%* | 52%* | i
